Consider 2 molecules from ChEMBL document CHEMBL5042555, “Development of Myostatin Inhibitory d-Peptides to Enhance the Potency, Increasing Skeletal Muscle Mass in Mice” (ACS Med Chem Lett, 2022).

Activity calls are given as the source filed them. The rule behind the calls is not given here. Non-standard residues stand in square brackets, D forms with d. Residues, ends and D or L forms follow the SMILES beside them. Chg = N[C@H](C(=O)O)C1CCCCC1

What is called IC50 is the concentration that gives 50% inhibition.

The target in assay [1] is T1, Growth/differentiation factor 8 (Homo sapiens, UniProt O14793).
T1 sequence (O14793 whole entry): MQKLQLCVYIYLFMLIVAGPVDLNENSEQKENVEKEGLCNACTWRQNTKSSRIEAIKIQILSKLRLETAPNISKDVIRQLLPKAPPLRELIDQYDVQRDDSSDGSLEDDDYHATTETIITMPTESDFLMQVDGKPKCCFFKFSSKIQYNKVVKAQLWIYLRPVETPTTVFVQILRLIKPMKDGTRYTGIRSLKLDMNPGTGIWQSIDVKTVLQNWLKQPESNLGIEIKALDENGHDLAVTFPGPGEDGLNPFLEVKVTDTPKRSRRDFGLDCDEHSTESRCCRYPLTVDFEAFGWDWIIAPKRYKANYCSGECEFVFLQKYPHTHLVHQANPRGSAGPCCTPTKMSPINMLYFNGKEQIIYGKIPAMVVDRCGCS
Nature of the assay: Inhibition of myostatin (unknown origin) expressed in HEK293 cells transfected with Smad2/3 responsive reporter plasmid incubated for 4 hrs by dual luciferase reporter gene based assay. The format is cell-based. Background: Reporter assays use an easily measured gene product as a stand-in for the process of interest.

Assay [2] can be described thus: Inhibition of activin A (unknown origin) expressed in HEK293 cells transfected with Smad2/3 responsive reporter plasmid incubated for 4 hrs by dual luciferase reporter gene assay. Conditions: Homo sapiens, HEK293, 4 h.
A short description of assay [3]: Inhibition of GDF-11 (unknown origin) expressed in HEK293 cells transfected with Smad2/3 responsive reporter plasmid incubated for 4 hrs by dual luciferase reporter gene based assay. Conditions: Homo sapiens, HEK293, 4 h.
Another assay relates to Mus musculus. Kind of assay: In vivo inhibition of myostatin in C57BL/6J mouse assessed as increase in weight of tibialis anterior muscles normalized with body weight at 0.75 mM, IM administered for 28 days. Conditions: time 28.0 day. It counts as functional. A digest of the protocol: (§1)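 Wild-type male C57BL/6J mice, 8 weeks old. Single intramuscular injection at day 0: peptide (30 nmol; 0.75 mM in saline, 40 μL) into left tibialis anterior, saline (40 μL) into right TA. TA muscles collected and weighed at day 28, weight normalized to body weight. Increase expressed relative to saline-injected TA (=100%). Mean ± SD, N = 4–5 mice.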

Assay [4] is described as follows: In vivo inhibition of myostatin in C57BL/6J mouse assessed as increase in weight of tibialis anterior muscles at 0.75 mM, IM administered for 28 days relative to control. It counts as functional. The arrangement: scale not given: the % may be the effect or the level left. Conditions: time 28 day. A digest of the protocol: as §1
For assay [5], the target named is Transforming growth factor beta-1 proprotein (Homo sapiens, UniProt P01137). Nature of the assay: Inhibition of TGF beta 1 (unknown origin) expressed in HEK293 cells transfected with Smad2/3 responsive reporter plasmid incubated for 4 hrs by dual luciferase reporter gene assay. The format is cell-based. A digest of the protocol:
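HEK293 cells co-transfected with Smad-responsive firefly luciferase reporter (pGL4.48[luc2P/SBE/Hygro]) and Renilla control (pGL4.74[hRluc/TK]). Cells starved 8 h in serum-free DMEM, then exposed 4 h to TGF-β1 at 2.5 ng/mL (0.1 nM) with or without peptide (0.025–18 or 0.074–54 μM). SB431542 at 5 μM as positive control. Triplicate means ± SD. IC50 from sigmoidal curve fitting.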

Transforming growth factor beta-1 proprotein, sequence (P01137 279-390 limits assumed): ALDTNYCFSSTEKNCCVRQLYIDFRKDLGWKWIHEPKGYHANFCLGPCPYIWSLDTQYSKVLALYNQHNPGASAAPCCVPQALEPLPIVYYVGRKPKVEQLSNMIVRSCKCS

Take `CC[C@@H](C)[C@@H](NC(=O)[C@@H](CCCNC(=N)N)NC(=O)[C@@H](Cc1c[nH]c2ccccc12)NC(=O)[C@H](NC(=O)[C@@H](CCCCN)NC(=O)[C@H](NC(=O)[C@@H](CCCNC(=N)N)NC(=O)[C@H](NC(=O)[C@@H](Cc1c[nH]c2ccccc12)NC(=O)[C@@H](CCCNC(=N)N)NC(=O)[C@@H](CCCCN)NC(=O)[C@H](NC(=O)[C@@H](CCCNC(=N)N)NC(=O)[C@H](N)CC(C)C)C1CCCCC1)[C@H](C)CC)C1CCCCC1)[C@H](C)CC)C(=O)N[C@H](Cc1ccc(O)cc1)C(=O)N[C@H](Cc1c[nH]c2ccccc12)C(N)=O`: the IC50 in assay [1] worked out at 190 nM; in assay [2], 890 nM; in assay [3], 630 nM; in assay [5], 1.6 µM. Also, the outcome with Mus musculus was Active. The Activity in assay [4] is given as 133%.
For the molecule `CC[C@H](C)[C@H](NC(=O)[C@H](CCC(N)=O)NC(=O)[C@@H](NC(=O)[C@H](CCCCN)NC(=O)[C@@H](NC(=O)[C@@H](Cc1c[nH]c2ccccc12)NC(=O)[C@H](CCCNC(=N)N)NC(=O)[C@@H](NC(=O)[C@H](Cc1ccc(O)cc1)NC(=O)[C@@H](N)Cc1c[nH]c2ccccc12)[C@@H](C)CC)[C@@H](C)CC)C1CCCCC1)C(=O)N[C@@H](Cc1c[nH]c2ccccc12)C(=O)N[C@@H](CO)C(=O)N[C@@H](CCCCN)C(=O)N[C@H](C(=O)N[C@@H](CCCNC(=N)N)C(=O)N[C@@H](CC(C)C)C(N)=O)C1CCCCC1` (H-WYIR[dW]IK[Chg]QIWSK[Chg]RL-NH2), the IC50 worked out at 260 nM in assay [1], 1400 nM in assay [2], 1400 nM in assay [3] and 6.7 µM in assay [5]. The outcome with Mus musculus was Active. Further, the Activity in assay [4] turned out to be 109%.
